Assays:
Details in all cases: 81-11963
[1] = test system: CC(=O)OCC1=C(C(=O)O)N2C(=O)[C@@H](NC(=O)Cc3cccs3)[C@H]2SC1; assay: (§1) Activity of Pseudomonas aeruginosa beta-lactamase VIM-2 by spectrophotometry
Procedure, shortened: (§2)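 Recombinant enzyme was expressed in E. coli BL21(DE3) from pET-26b and purified from the periplasm to >99%, with concentration taken from A280. Hydrolysis was followed spectrophotometrically at 25°C in 50 mM sodium cacodylate pH 7.0 with 100 μM ZnCl2 and 0.1 mg/ml BSA. Km and kcat came from initial velocity versus substrate concentration. Some Km values were taken as competitive Ki against nitrocefin reporter.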

[2] = test system: CC(C)(O/N=C(\C(=O)N[C@@H]1C(=O)N2C(C(=O)[O-])=C(C[n+]3ccccc3)CS[C@H]12)c1csc(N)n1)C(=O)O; assay: as §1; procedure, shortened: as §2
[3] = test system: CC1(C)S[C@@H]2[C@H](NC(=O)C(C(=O)O)c3ccccc3)C(=O)N2[C@H]1C(=O)O; assay: as §1; procedure, shortened: as §2
[4] = test system: CC1(C)S[C@@H]2[C@H](NC(=O)Cc3ccccc3)C(=O)N2[C@H]1C(=O)O; assay: as §1; procedure, shortened: as §2
[5] = test system: CC1(C)S[C@@H]2[C@H](NC(=O)[C@H](N)c3ccccc3)C(=O)N2[C@H]1C(=O)O; assay: as §1; procedure, shortened: as §2
[6] = test system: CC1(C)S[C@@H]2[C@H](NC(=O)[C@H](NC(=O)N3CCNC3=O)c3ccccc3)C(=O)N2[C@H]1C(=O)O; assay: as §1; procedure, shortened: as §2
[7] = test system: CC1(C)[C@H](C(=O)O)N2C(=O)C[C@H]2S1(=O)=O; assay: as §1; procedure, shortened: as §2
[8] = test system: CCN1CCN(C(=O)N[C@@H](C(=O)N[C@@H]2C(=O)N3[C@@H]2SC(C)(C)[C@@H]3C(=O)O)c2ccccc2)C(=O)C1=O; assay: as §1; procedure, shortened: as §2
[9] = test system: CO/N=C(\C(=O)N[C@@H]1C(=O)N2C(C(=O)O)=C(COC(C)=O)CS[C@H]12)c1csc(N)n1; assay: as §1; procedure, shortened: as §2
[10] = test system: CO/N=C(\C(=O)N[C@@H]1C(=O)N2C(C(=O)O)=C(COC(N)=O)CS[C@H]12)c1ccco1; assay: as §1; procedure, shortened: as §2
[11] = test system: CO/N=C(\C(=O)N[C@@H]1C(=O)N2C(C(=O)[O-])=C(C[N+]3(C)CCCC3)CS[C@H]12)c1csc(N)n1; assay: as §1; procedure, shortened: as §2
[12] = test system: CO[C@@]1(NC(=O)C(C(=O)O)c2ccc(O)cc2)C(=O)N2C(C(=O)O)=C(CSc3nnnn3C)CO[C@@H]21; assay: as §1; procedure, shortened: as §2
[13] = test system: CO[C@@]1(NC(=O)Cc2cccs2)C(=O)N2C(C(=O)O)=C(COC(N)=O)CS[C@@H]21; assay: as §1; procedure, shortened: as §2
[14] = test system: C[C@@H](O)[C@H]1C(=O)N2C(C(=O)O)=C(S[C@@H]3CN[C@H](C(=O)N(C)C)C3)[C@H](C)[C@H]12; assay: as §1; procedure, shortened: as §2
[15] = test system: C[C@@H](O)[C@H]1C(=O)N2C(C(=O)O)=C(S[C@@H]3CN[C@H](C(=O)Nc4cccc(C(=O)O)c4)C3)[C@H](C)[C@H]12; assay: as §1; procedure, shortened: as §2
[16] = test system: C[C@H]1[C@H](NC(=O)/C(=N\OC(C)(C)C(=O)O)c2csc(N)n2)C(=O)N1S(=O)(=O)O; assay: as §1; procedure, shortened: as §2
[17] = test system: C[C@]1(Cn2ccnn2)[C@H](C(=O)O)N2C(=O)C[C@H]2S1(=O)=O; assay: as §1; procedure, shortened: as §2
[18] = test system: Cc1onc(-c2ccccc2Cl)c1C(=O)N[C@@H]1C(=O)N2[C@@H]1SC(C)(C)[C@@H]2C(=O)O; assay: as §1; procedure, shortened: as §2
[19] = test system: O=C(Cc1cccs1)N[C@@H]1C(=O)N2C(C(=O)O)=C(/C=C/c3ccc([N+](=O)[O-])cc3[N+](=O)[O-])CS[C@H]12; assay: as §1; procedure, shortened: as §2
[20] = test system: O=C(Cc1cccs1)N[C@@H]1C(=O)N2C(C(=O)[O-])=C(C[n+]3ccccc3)CS[C@H]12; assay: as §1; procedure, shortened: as §2
[21] = test system: O=C(O)[C@H]1/C(=C/CO)O[C@@H]2CC(=O)N21; assay: as §1; procedure, shortened: as §2
[22] = test system: CC(=O)OCC1=C(C(=O)O)N2C(=O)[C@@H](NC(=O)Cc3cccs3)[C@H]2SC1; assay: (§3) Ratio of Kcat to Km for Pseudomonas aeruginosa beta-lactamase VIM-2 by spectrophotometry; procedure, shortened: as §2
[23] = test system: CC(C)(O/N=C(\C(=O)N[C@@H]1C(=O)N2C(C(=O)[O-])=C(C[n+]3ccccc3)CS[C@H]12)c1csc(N)n1)C(=O)O; assay: as §3; procedure, shortened: as §2
[24] = test system: CC1(C)S[C@@H]2[C@H](NC(=O)C(C(=O)O)c3ccccc3)C(=O)N2[C@H]1C(=O)O; assay: as §3; procedure, shortened: as §2
[25] = test system: CC1(C)S[C@@H]2[C@H](NC(=O)Cc3ccccc3)C(=O)N2[C@H]1C(=O)O; assay: as §3; procedure, shortened: as §2
[26] = test system: CC1(C)S[C@@H]2[C@H](NC(=O)[C@H](N)c3ccccc3)C(=O)N2[C@H]1C(=O)O; assay: as §3; procedure, shortened: as §2
[27] = test system: CC1(C)S[C@@H]2[C@H](NC(=O)[C@H](NC(=O)N3CCNC3=O)c3ccccc3)C(=O)N2[C@H]1C(=O)O; assay: as §3; procedure, shortened: as §2
[28] = test system: CC1(C)[C@H](C(=O)O)N2C(=O)C[C@H]2S1(=O)=O; assay: as §3; procedure, shortened: as §2
[29] = test system: CCN1CCN(C(=O)N[C@@H](C(=O)N[C@@H]2C(=O)N3[C@@H]2SC(C)(C)[C@@H]3C(=O)O)c2ccccc2)C(=O)C1=O; assay: as §3; procedure, shortened: as §2
[30] = test system: CO/N=C(\C(=O)N[C@@H]1C(=O)N2C(C(=O)O)=C(COC(C)=O)CS[C@H]12)c1csc(N)n1; assay: as §3; procedure, shortened: as §2
[31] = test system: CO/N=C(\C(=O)N[C@@H]1C(=O)N2C(C(=O)O)=C(COC(N)=O)CS[C@H]12)c1ccco1; assay: as §3; procedure, shortened: as §2
[32] = test system: CO/N=C(\C(=O)N[C@@H]1C(=O)N2C(C(=O)[O-])=C(C[N+]3(C)CCCC3)CS[C@H]12)c1csc(N)n1; assay: as §3; procedure, shortened: as §2
[33] = test system: CO[C@@]1(NC(=O)C(C(=O)O)c2ccc(O)cc2)C(=O)N2C(C(=O)O)=C(CSc3nnnn3C)CO[C@@H]21; assay: as §3; procedure, shortened: as §2
[34] = test system: CO[C@@]1(NC(=O)Cc2cccs2)C(=O)N2C(C(=O)O)=C(COC(N)=O)CS[C@@H]21; assay: as §3; procedure, shortened: as §2
[35] = test system: C[C@@H](O)[C@H]1C(=O)N2C(C(=O)O)=C(S[C@@H]3CN[C@H](C(=O)N(C)C)C3)[C@H](C)[C@H]12; assay: as §3; procedure, shortened: as §2
[36] = test system: C[C@@H](O)[C@H]1C(=O)N2C(C(=O)O)=C(S[C@@H]3CN[C@H](C(=O)Nc4cccc(C(=O)O)c4)C3)[C@H](C)[C@H]12; assay: as §3; procedure, shortened: as §2
[37] = test system: C[C@]1(Cn2ccnn2)[C@H](C(=O)O)N2C(=O)C[C@H]2S1(=O)=O; assay: as §3; procedure, shortened: as §2
[38] = test system: Cc1onc(-c2ccccc2Cl)c1C(=O)N[C@@H]1C(=O)N2[C@@H]1SC(C)(C)[C@@H]2C(=O)O; assay: as §3; procedure, shortened: as §2
[39] = test system: O=C(Cc1cccs1)N[C@@H]1C(=O)N2C(C(=O)O)=C(/C=C/c3ccc([N+](=O)[O-])cc3[N+](=O)[O-])CS[C@H]12; assay: as §3; procedure, shortened: as §2
[40] = test system: O=C(Cc1cccs1)N[C@@H]1C(=O)N2C(C(=O)[O-])=C(C[n+]3ccccc3)CS[C@H]12; assay: as §3; procedure, shortened: as §2
[41] = test system: O=C(O)[C@H]1/C(=C/CO)O[C@@H]2CC(=O)N21; assay: as §3; procedure, shortened: as §2

Beta-lactamase VIM-2 (Pseudomonas aeruginosa) (from UniProt Q9K2N0)
Km [1]: 11 µM
kcat [1]: 130 s⁻¹
Km [2]: 72 µM
kcat [2]: 3.6 s⁻¹
Km [3]: 205 µM
kcat [3]: 185 s⁻¹
Km [4]: 70 µM
kcat [4]: 280 s⁻¹
Km [5]: 90 µM
kcat [5]: 125 s⁻¹
Km [6]: 200 µM
kcat [6]: 200 s⁻¹
Km [7]: 320 µM
kcat [7]: 23 s⁻¹
Km [8]: 125 µM
kcat [8]: 300 s⁻¹
Km [9]: 12 µM
kcat [9]: 70 s⁻¹
Km [10]: 20 µM
kcat [10]: 8 s⁻¹
Km [11]: > 400 µM
kcat [11]: > 40 s⁻¹
Km [12]: 55 µM
kcat [12]: 90 s⁻¹
Km [13]: 13 µM
kcat [13]: 15 s⁻¹
Km [14]: 2 µM
kcat [14]: 5 s⁻¹
Km [15]: 9 µM
kcat [15]: 0.2 s⁻¹
Km [16]: > 1000 µM
kcat [16]: < 0.01 s⁻¹
Km [17]: 875 µM
kcat [17]: 28 s⁻¹
Km [18]: 250 µM
kcat [18]: 350 s⁻¹
Km [19]: 18 µM
kcat [19]: 770 s⁻¹
Km [20]: 50 µM
kcat [20]: 140 s⁻¹
Km [21]: > 5 mM
kcat [21]: 5.4 s⁻¹
kcat/Km [22]: 12 µM⁻¹ s⁻¹
kcat/Km [23]: 0.05 µM⁻¹ s⁻¹
kcat/Km [24]: 0.9 µM⁻¹ s⁻¹
kcat/Km [25]: 4 µM⁻¹ s⁻¹
kcat/Km [26]: 1.4 µM⁻¹ s⁻¹
kcat/Km [27]: 1 µM⁻¹ s⁻¹
kcat/Km [28]: 0.072 µM⁻¹ s⁻¹
kcat/Km [29]: 2.4 µM⁻¹ s⁻¹
kcat/Km [30]: 5.8 µM⁻¹ s⁻¹
kcat/Km [31]: 0.4 µM⁻¹ s⁻¹
kcat/Km [32]: 0.1 µM⁻¹ s⁻¹
kcat/Km [33]: 1.6 µM⁻¹ s⁻¹
kcat/Km [34]: 1.2 µM⁻¹ s⁻¹
kcat/Km [35]: 2.5 µM⁻¹ s⁻¹
kcat/Km [36]: 0.022 µM⁻¹ s⁻¹
kcat/Km [37]: 0.032 µM⁻¹ s⁻¹
kcat/Km [38]: 1.4 µM⁻¹ s⁻¹
kcat/Km [39]: 42.8 µM⁻¹ s⁻¹
kcat/Km [40]: 2.8 µM⁻¹ s⁻¹
kcat/Km [41]: 0.0011 µM⁻¹ s⁻¹

From ChEMBL document CHEMBL1275486, “Kinetic characterization of VIM-7, a divergent member of the VIM metallo-beta-lactamase family” (Antimicrob Agents Chemother, 2008)
